Experimental data taken from ChEMBL document CHEMBL5032501, “Total Synthesis and Antimalarial Activity of 2-(p-Hydroxybenzyl)-prodigiosins, Isoheptylprodigiosin, and Geometric Isomers of Tambjamine MYP1 Isolated from Marine Bacteria” (J Med Chem, 2021).
pIC50: −log10 of the molar value.

Legend:
[1] = tested on: Plasmodium falciparum; assay: Antiplasmodial activity against asexual stage of chloroquine-sensitive Plasmodium falciparum D6 infected in human erythrocytes assessed as reduction in parasite growth incubated for 72 hrs by SYBR green 1 staining based assay; type: functional, organism-based; details: D6, Erythrocyte
Summary of the method: (§1)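 P. falciparum grown in human erythrocytes at 2% hematocrit in RPMI 1640 with 0.5% Albumax II, hypoxanthine and gentamicin. Assay run at 0.2% parasitemia, 2% hematocrit, triplicate, 72 h at 37 °C under low oxygen. Starting range 2.5–2500 nM, adjusted as needed. SYBR Green I lysis buffer added for 1 h in the dark, fluorescence read at ex 497/em 520 nm. IC50 by nonlinear regression against drug-free controls.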

[2] = tested on: Plasmodium falciparum; assay: Antiplasmodial activity against asexual blood stage of multidrug-resistant Plasmodium falciparum Dd2 infected in human erythrocytes assessed as reduction in parasite growth incubated for 72 hrs by SYBR green 1 staining based assay; type: functional, organism-based; details: Dd2, Erythrocyte; summary of the method: as §1
[3] = tested on: Plasmodium falciparum; assay: Antiplasmodial activity against asexual blood stage of multidrug-resistant Plasmodium falciparum 7G8 infected in human erythrocytes assessed as reduction in parasite growth incubated for 72 hrs by SYBR green 1 staining based assay; type: functional, organism-based; details: 7G8, Erythrocyte; summary of the method: as §1
[4] = tested on: Plasmodium falciparum; assay: Antiplasmodial activity against asexual blood stage of multidrug-resistant Plasmodium falciparum TM90C2B infected in human erythrocytes assessed as reduction in parasite growth incubated for 72 hrs by SYBR green 1 staining based assay; type: functional, organism-based; details: Erythrocyte
[5] = tested on: HepG2; assay: Cytotoxicity against human HepG2 cells assessed as reduction in cell viability measured for 48 hrs by MTT assay; type: cell-based; details: HepG2, 48 h
[6] = tested on: Plasmodium yoelii; assay: Antimalarial activity against blood stage Plasmodium yoelii infected in CF1 mouse assessed as reduction in parasitemia at 5 mg/kg, po administered once daily for 4 days and measured on day 5 by Giemsa staining based microscopic analysis relative to control; type: functional; set-up: scale not given: the % may be the effect or the level left; details: time 4 day
Summary of the method: (§2)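 Female CF1 mice, 7–8 weeks old, about 30 g, n = 4 per group. Infected iv with 2.5 × 104 P. yoelii (Kenya strain) parasitized erythrocytes from a donor mouse. Dosed orally in PEG-400, 5 or 25 mg/kg once daily for 4 days, starting the day after inoculation. Giemsa-stained tail-vein blood films read the day after the last dose, then weekly to day 28. Parasitemia taken relative to vehicle controls.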

[7] = tested on: Plasmodium yoelii; assay: Antimalarial activity against blood stage Plasmodium yoelii infected in CF1 mouse assessed as reduction in parasitemia at 25 mg/kg, po administered once daily for 4 days and measured on day 5 by Giemsa staining based microscopic analysis relative to control; type: functional; set-up: scale not given: the % may be the effect or the level left; details: time 4 day; summary of the method: as §2
[8] = tested on: Plasmodium yoelii; assay: Antimalarial activity against blood stage Plasmodium yoelii infected in CF1 mouse assessed as reduction in parasitemia administered orally once daily for 4 days and measured for 28 days by Giemsa staining based microscopic analysis; type: functional; details: po, 96 h, time 4 day
Summary of the method: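 Female CF1 mice, 7–8 weeks old, about 30 g, n = 4 per group. Dosed orally in PEG-400, 5 or 25 mg/kg once daily for 4 days, starting the day after inoculation. Giemsa-stained tail-vein blood films read the day after the last dose, then weekly to day 28. Parasitemia taken relative to vehicle controls.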

[9] = Toxicity in CF-1 mouse infected with blood stage Plasmodium yoelii assessed as reduction in body weight at 5 to 25 mg/kg, po administered once daily for 4 days and measured for 28 days; type: organism-based; details: in vivo, 96 h, dose 5-25 mg/kg, time 4 day
Summary of the method: (§3)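 CF1 mice infected with P. yoelii and given oral doses of 5 or 25 mg/kg in PEG-400 once daily for 4 days. Checked daily for mortality, morbidity and signs of toxicity. Body weight, grooming, posture and locomotion monitored over the study, to day 28. Compared with the vehicle control group.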

[10] = Toxicity in CF-1 mouse infected with blood stage Plasmodium yoelii assessed as behavioral changes at 5 to 25 mg/kg, po administered once daily for 4 days and measured for 28 days; type: organism-based; details: in vivo, 96 h, dose 5-25 mg/kg, time 4 day; summary of the method: as §3
[11] = Therapeutic index, ratio of IC50 for cytotoxicity against human HepG2 cells to IC50 for antiplasmodial activity against asexual blood stage of chloroquine-sensitive Plasmodium falciparum D6 infected in human erythrocytes

SMILES	pIC50 [1]	pIC50 [2]	pIC50 [3]	pIC50 [4]	pIC50 [5]	Activity [6] [%]	Activity [7] [%]	ED50 [8] [mg/kg/day]	ED90 [8] [mg/kg/day]	Activity [9]	Activity [10]	selectivity ratio [11]
CCCCCCc1cc(/C=C2\N=C(c3ccc[nH]3)C=C2OC)[nH]c1C.Cl	8.23	8.47	8.44	8.34	5.62	70	100	1.5	4.8	Non-Toxic	Non-Toxic	410
CCCCCc1cc(/C=C2\N=C(c3ccc[nH]3)C=C2OC)[nH]c1C.Cl	8.10	8.14	8.04	8.06	5.97	63	100	3.7	17	Non-Toxic	Non-Toxic	134
CCCCCCCc1cc(/C=C2\N=C(c3ccc[nH]3)C=C2OC)[nH]c1C.Cl	8.38	8.35	8.39	8.60	5.87	89	100	2.6	9.2	Non-Toxic	Non-Toxic	320
CCCCc1cc(/C=C2\N=C(c3ccc[nH]3)C=C2OC)[nH]c1C.Cl	7.96	8.25	8.06	8.07	5.48	67	100	2.5	8.5	Non-Toxic	Non-Toxic	301
CCCCCc1cc(/C=C2\N=C(c3ccc(Cc4ccc(O)cc4)[nH]3)C=C2OC)[nH]c1C.Cl	7.80	7.55	7.57	7.54	5.15	0	0			Non-Toxic	Non-Toxic	439
CCCCCCc1cc(/C=C2\N=C(c3ccc(Cc4ccc(O)cc4)[nH]3)C=C2OC)[nH]c1C.Cl	8.05	7.96	7.89	7.92	5.00	0	9			Non-Toxic	Non-Toxic	1100
COC1=CC(c2ccc[nH]2)=N/C1=C\c1cc(CCCCC(C)C)c(C)[nH]1.Cl	8.39	8.68	8.68	8.59	5.83	65	100	2.7	5.9	Non-Toxic	Non-Toxic	363
O=C1C(O)=C([C@H]2CC[C@H](c3ccc(Cl)cc3)CC2)C(=O)c2ccccc21 [ATOVAQUONE]	10.00		9.70									
CCCCCCCc1cc(/C=C2\N=C(c3ccc(Cc4ccc(O)cc4)[nH]3)C=C2OC)[nH]c1C.Cl	7.32	7.27	7.36	7.40	5.03	25	37			Non-Toxic	Non-Toxic	192
C=CCCCCCCCCc1ccc(C2=N/C(=C\NCCC=C)C(OC)=C2)[nH]1.Cl	8.05	8.19		8.59	5.80	0	42			Non-Toxic	Non-Toxic	180
COC1=CC2=N/C1=C\NCC/C=C/CCCCCCCCc1ccc2[nH]1.Cl	7.66	7.80		7.89	4.53	0	100	15	16	Non-Toxic	Non-Toxic	1340
CCCCc1cc(/C=C2\N=C(c3ccc(Cc4ccc(O)cc4)[nH]3)C=C2OC)[nH]c1C.Cl	7.92	7.92	7.80	7.77	5.05	0	6			Non-Toxic	Non-Toxic	740
CCN(CC)CCCC(C)Nc1ccnc2cc(Cl)ccc12 (stereo unspecified) [CHLOROQUINE]						100	100					
CCCCCc1cc(/C=C2\N=C(c3ccc(Cc4ccc(OC)cc4)[nH]3)C=C2OC)[nH]c1C.Cl	8.62	8.49	8.25	8.64	5.58	60	100	3.6	18	Non-Toxic	Non-Toxic	1100
